Assay outcomes (PubChem BioAssay)
Only some compounds are listed: those with a hit (about 6.4% of all), similar ones and a draw of the others.
TbMetRS inhib: Trypanosoma brucei MetRS inhibition. purified T. brucei MetRS, ATP depletion, Kinase-Glo luminescence. inhibition, % at 11.9 µM. 0.4% of 360,000 active. AID 624268;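 active = inhibition above a per-plate cutoff of the control wells' mean inhibition plus 3 SD, cut at about 5.5% in these data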;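 note: 0% = DMSO wells median and 100% = median of wells with control inhibitor compound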
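technique = Kinase-Glo luminescence, ATP depletion format | system = purified MetRS (methionyl-tRNA synthetase) enzyme from Trypanosoma brucei | timing = 15 min preincubation, 2 h reaction, all 25 °C | evaluation = percent inhibition versus plate control medians | dosing = single dose, 11.9 µM final nominal, 0.9% final DMSO | also added = substrates ATP, L-methionine and bulk Escherichia coli tRNA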
MPTP block: blocks calcium-induced mitochondrial swelling; 1.4% of 360,000 active; AID 602449; inhibition, % at 10 µM; isolated mouse mitochondria, Ca2+ swelling absorbance, 30 min;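 active = inhibition of 50% or more, scaled per plate between neutral and stimulator controls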;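 note: 0% = DMSO wells given calcium and 100% = 1 mM EGTA wells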
CHOP inhibitor: inhibitors of CHOP induction in ER stress response. CHO-K1 CHOP-promoter luciferase, tunicamycin-induced, 15-18 h. inhibition, % at 10 µM. 3.8% of 220,000 active. AID 2732;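 active = compounds that reduced the stress-induced luciferase reporter signal by more than about 70% of percent inhibition, limit read from the data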;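 note: 0% = tunicamycin plus vehicle and 100% = wells without tunicamycin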
EBV gp42 block: inhibitors of Epstein-Barr virus glycoprotein 42 | inhibition, % (tested at 21.74 µM) | AID 1085 | 0.42% of 220,000 active | Q1HVG2 | Fluorescence polarization binding assay, mP read-out; in the data active = inhibition above about 50%
Target sequence (Q1HVG2 whole entry, looked up): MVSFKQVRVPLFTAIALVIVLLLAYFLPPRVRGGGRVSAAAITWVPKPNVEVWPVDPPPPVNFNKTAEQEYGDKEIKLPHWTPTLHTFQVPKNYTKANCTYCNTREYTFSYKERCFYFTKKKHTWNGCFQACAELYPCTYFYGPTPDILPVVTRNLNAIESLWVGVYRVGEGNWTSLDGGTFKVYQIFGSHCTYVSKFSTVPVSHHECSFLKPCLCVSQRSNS
WT yeast gro inh: growth inhibition of WT yeast, mitochondrial fusion screen | mitochondrial fusion phenotypic screen, WT strain | inhibition, % at 10 µM | 2.1% of 190,000 active | AID 1362; in the data active = inhibition above about 58%; tested in S. cerevisiae
NR3A LBD binder: NR3A (human) ligand-binding domain modulation. Tm shift relative to glycine control, % at 25 µM. AID 1259313. 2.5% of 340,000 active. NR3A LBD differential scanning fluorimetry, Tm shift; 0% = protein alone, 100% = glycine-bound protein;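 active = melting temperature shift of at least 10% of the positive control shift, at one fixed dose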
Rh123 counter: Rhodamine 123 counter-screen of mitochondrial pore hits; shares compounds with MPTP block; AID 624504; inhibition, % at 10 µM; isolated mitochondria, membrane potential, Rhodamine 123 fluorescence; 78% of 5,000 active; in the data active = inhibition above about 22%;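 note: 0% = DMSO vehicle and 100% = positive control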
MPTP abs DR: MPTP inhibition, dose response swelling confirmation. shares compounds with MPTP block. isolated mitochondria swelling, absorbance. AID 651561. IC50, µM. 58% of 780 active; in the data active = IC50 below about 20 µM
MPTP cs DR: active in counter-screen for permeability transition pore inhibitors; 49% of 780 active; IC50, µM; shares compounds with MPTP block; AID 651564; isolated mitochondria counterscreen, fluorescence read-out; in the data active = IC50 below about 80 µM
Numbers without * were called inactive; i = inactive; . = not tested or not shown.

SMILES	TbMetRS inhib	MPTP block	CHOP inhibitor	EBV gp42 block	WT yeast gro inh	NR3A LBD binder	Rh123 counter	others
COc1cc(NC(=O)c2ccc([N+](=O)[O-])cc2)ccc1NC(=O)C(C)C	-1	-1	-2	-5	-4	-1	.
O=C(O)c1ccc(NS(=O)(=O)c2cccc3cccnc23)cc1	0	-2	10	-5	18	-3	.
CC[C@H](C)[C@@H](CN[C@H](C)CNC)NCCC(c1ccccc1)c1ccccc1	0	101*	.	.	.	-3	-17	MPTP abs DR=3.8*;MPTP cs DR=>80
CCN(CC)S(=O)(=O)c1ccc(OC)c(NC(=O)c2ccc([N+](=O)[O-])cc2)c1	0	-1	15	4	-13	5	.
O=C(NCCCCCCOC1=NS(=O)(=O)c2ccccc21)C(=O)Nc1ccccc1	0	73*	27	-7	-2	1	68*
Cc1ccc(COC(=O)c2nn(C)c(=O)c3ccccc23)cc1	-1	55*	39	-9	9	-3	34*
N#CC1=C(N)SC(N)=C(C#N)C1c1cccc(Oc2ccccc2)c1	-1	89*	-2	-31	3	9	70*
C=CCc1ccccc1OCCSc1nc2ccc([N+](=O)[O-])cc2s1	-1	84*	-1	-20	-1	0	41*
O=C(CC1SC(=Nc2ccccc2)N(CCc2ccccn2)C1=O)Nc1ccc(F)cc1 (stereo not drawn)	0	1	38	-1	17	-15	.
O=C(CSc1nc(C(F)(F)F)cc(=O)[nH]1)N1CCCCCC1	0	-1	.	.	.	1	.
CCSc1nnc(NC(=O)c2cccc(S(=O)(=O)N(C)c3ccc(C)cc3)c2)s1	0	72*	13	-8	29	5	73*
O=S(=O)(c1ccc(Cl)cc1)N1CCN(c2ncnc3sccc23)CC1	0	70*	.	.	.	-2	94*
CCn1c(CNC(=O)c2cccc(C)c2)nnc1SCC(=O)NC1CCCCC1C (stereo not drawn)	-1	0	-18	-30	11	-3	.
O=C(COC(=O)[C@@H]1CCCN1S(=O)(=O)c1ccc(Cl)cc1)NCC(F)(F)F	0	1	10	-5	-30	0	.
CN(C)c1cccc(-c2nnc(SCCCC#N)o2)c1	0	-1	35	-3	3	-1	.
O=C(CSc1ccc(Cl)cc1)Nc1cccc(-c2nnc(-c3ccco3)o2)c1	0	70*	42	-2	2	11*	59*
Cc1cc(C)c(C#N)c(Nc2ccc(F)cc2)n1	0	0	.	.	.	-1	.
Cc1c(Cl)cccc1NC(=S)NCc1ccc(F)cc1	0	9	.	.	.	-4	.
COc1cccc(C(=O)Nc2ccc(Cl)c(C(F)(F)F)c2)c1	0	99*	71*	-5	-4	5	89*
CCN(C[C@H]1N[C@@](CC)(C(=O)OC)[C@H]2C(=O)N(C)C(=O)[C@@H]12)C(C)=O	1	0	.	.	.	-1	.
CC(=O)SCC(=O)N=c1sc2cc(F)ccc2n1C	-1	-4	-14	-6	-3	-5	.
O=C(O)c1ccccc1SCc1cn2cc(Br)ccc2n1	-1	1	-13	-8	0	-4	.
CC1(C(=O)Nc2ccc3c(c2)OCCO3)CN(S(C)(=O)=O)CC(=O)N1Cc1ccco1 (stereo not drawn)	-1	-1	.	.	.	.	.
O=C(Nc1cccc(Cl)c1)NC1CC2CCC1C2 (stereo not drawn)	0	55*	.	.	.	-7	84*
C=CCn1cc(/C=N/Nc2nc3ccccc3[nH]2)c2ccccc21	5.6*	63*	59	13	65	-4	-22
SMILES	TbMetRS inhib	MPTP block	CHOP inhibitor	EBV gp42 block	WT yeast gro inh	NR3A LBD binder	Rh123 counter	others
CC1(C(=O)NS(=O)(=O)c2cccc(Cl)c2)CCN1C(=O)COc1ccc(Cl)cc1 (stereo not drawn)	0	0	.	.	.	.	.
Cc1ccc(OCCC(=O)Nc2ccc(F)c(Cl)c2)cc1	-1	67*	57	1	-22	-2	64*
CCCCCOc1ccc(Br)cc1CSC(=N)N	2	68*	84*	30	65*	-4	105*
COc1ccc(NC(=O)CCc2nnc3ccc(NCc4ccco4)nn23)cc1	0	0	.	.	.	-1	.
Cc1ccc2[nH]c(O)c(N=Nc3ccccc3[N+](=O)[O-])c2c1	0	0	.	.	.	1	.
O=C(O)c1cccc(NC(=S)NC(NC(=O)c2cccc([N+](=O)[O-])c2)C(Cl)(Cl)Cl)c1 (stereo not drawn)	0	4	-12	1	.	-9	.
CC(=O)Nc1nc(SCc2cccc3ccccc23)n[nH]1	-1	4	41	-11	-9	-1	.
C#CCOC(=O)c1ccccc1C(=O)OCC#C	1	2	2	2	0	0	.
CCOC(=O)[C@@H]1[C@H]2COc3ccc(Br)cc3[C@@H]2N2C(=O)N(c3cccc(F)c3)C(=O)[C@]12C	0	1	.	.	.	1	.
COC(=O)c1sccc1NC(=O)Nc1cccc(OC)c1	-1	2	.	.	.	-1	.
Cc1cccc(NC(=S)NNC(=O)COc2ccc(Cl)cc2Cl)c1	1	55*	31	5	63*	2	52*
O=Cc1ccc(OCC(=O)NCC2CCCO2)cc1 (stereo not drawn)	0	64*	.	.	.	-5	0	MPTP abs DR=>100;MPTP cs DR=>80
CC1CCCN(c2nc(-c3cccnc3)nc3scc(-c4ccccc4)c23)C1 (stereo not drawn)	0	73*	21	-64	61*	12*	-2	MPTP abs DR=7*;MPTP cs DR=>80
N#CCC(=O)NCCCOC(=O)Nc1ccc(Cl)c(Cl)c1	1	79*	40	-11	28	-3	86*
CCC(C)c1ccc(C(C)NC(=S)NC2CCCCC2)cc1 (stereo not drawn)	0	59*	.	.	.	0	103*
CCOC(=O)C(C(=O)Nc1ccccc1)C1CCCCC1 (stereo not drawn)	-1	0	-3	-21	8	0	.
O=C1S/C(=C\c2ccc(O)c([N+](=O)[O-])c2)C(=O)N1Cc1cccc([N+](=O)[O-])c1	-2	100*	7	4	86*	3	61*
O=C(Nc1ccnn1C1CCN(C(=O)c2cccc(Cl)c2)CC1)C1CCOC1 (stereo not drawn)	0	-2	.	.	.	-2	.
CC(C)c1nc(SCc2c(F)cccc2Cl)c2c(=O)n(C)c(=O)n(C)c2n1	0	94*	64	7	9	-1	-6	MPTP abs DR=>100;MPTP cs DR=>80
FC(F)Sc1ccc(NC(=S)NC(c2ccccc2)c2ccccc2)cc1	0	98*	54	5	85*	28*	63*
Cc1ccc(C(=O)NNC(=S)Nc2cccc(Cl)c2Cl)cc1[N+](=O)[O-]	0	103*	-1	4	8	18*	85*
